From ChEMBL document CHEMBL4257476, “Design, synthesis and biological evaluation of novel 5-hydroxy-2-methyl-4H-pyran-4-one derivatives as antiglioma agents” (Medchemcomm, 2018) come the findings set out here.

The subject of test [1] is HT-1080. Put plainly: Antiproliferative activity against human HT1080 cells by MTT assay. It counts as functional, cell-based. In a few lines: (§1)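 MTT viability: cells grown in DMEM with 10% FBS, 2 mM L-glutamine and penicillin/streptomycin at 37 °C, 5% CO2. Seeded 5000/well for 12 h. Compound diluted 1000× from DMSO stock (final DMSO <0.1%). MTT conversion to formazan for 4 h, absorbance at 562 nm. 4 replicate wells per concentration, at least three runs.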

Test [2] relates to U-87 MG. The test is described as follows: Antiproliferative activity against human U87 cells by MTT assay. It counts as functional, cell-based, U-87MG ATCC. In short, it runs like this: as §1
For test [3], the system named is Isocitrate dehydrogenase [NADP] cytoplasmic (Homo sapiens), O75874 [R132H]. Put plainly: Inhibition of IDH1 […] cells assessed as decrease in D-2HG levels at 1 uM after 48 hrs by HPLC-MS analysis relative to control. It counts as cell-based. In a few lines:
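HT1080 cells (1×10^5/well, 6-well plates) attached overnight in DMEM with 10% dialyzed FBS. Treated 48 h with rising compound concentrations in 2 mL medium. Quantified by SIM at 147 Da from peak area against an authentic D-2HG standard curve.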

The subject of test [4] is U-87 MG. The test is described as follows: Antimigratory activity in human U87 cells assessed as migration rate at 1 uM after 12 hrs by scratch assay (reference value: 51.3%). Type of test: functional, U-87MG ATCC.
Test [5] concerns U-87 MG. The test is described as follows: Antimigratory activity in human U87 cells assessed as migration rate at 1 uM after 24 hrs by scratch assay (reference value: 17.5%). It counts as functional, U-87MG ATCC.
In test [6] the test system is HT-1080. Put plainly: Antimigratory activity in human HT1080 cells assessed as scratch area at 1 uM after 6 hrs (reference value: 58.7%). It counts as functional.
Test [7] has as its system HT-1080. The test is described as follows: Antimigratory activity in human HT1080 cells assessed as scratch area at 1 uM after 12 hrs (reference value: 23.3%). Type of test: functional.
Test [8] concerns U-87 MG. The test is described as follows: Inhibition of colony formation of human U87 cells after 8 days by Giemsa-Wright staining-based assay. Type of test: functional, cell-based. The note with it: U-87MG ATCC. In a few lines:
(§2)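 Colony formation: 200 cells/well in 6-well plates, 2 mL medium, treated 8 days with DMSO control or compound. Cells then washed three times with cold PBS, fixed in 95% cold MeOH for 15 min, and stained with Giemsa-Wright. Colonies counted by eye at least three times.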

Test [9] concerns U-87 MG. Put plainly: Inhibition of colony formation of human U87 cells at 0.5 uM after 8 days by Giemsa-Wright staining-based assay relative to control. It counts as functional, U-87MG ATCC. The note with it: 192 h. In a few lines:
as §2

The test system of test [10] is U-87 MG. Put plainly: Inhibition of colony formation of human U87 cells at 1 uM after 8 days by Giemsa-Wright staining-based assay relative to control. It counts as functional, U-87MG ATCC. The settings on record: 192 h. In a few lines:
as §2

Test [11] concerns HT-1080. The test is described as follows: Inhibition of colony formation of human HT1080 cells at 0.5 uM after 8 days by Giemsa-Wright staining-based assay relative to control. It counts as functional. The note with it: HT-1080, 192 h. In short, it runs like this:
as §2

Test [12] relates to HT-1080. The test is described as follows: Inhibition of colony formation of human HT1080 cells at 1 uM after 8 days by Giemsa-Wright staining-based assay relative to control. Type of test: functional. The note with it: HT-1080, 192 h. In short, it runs like this: as §2
In test [13] the target is Isocitrate dehydrogenase [NADP] cytoplasmic (Homo sapiens, UniProt O75874, R132H). Put plainly: Inhibition of His-tagged recombinant human IDH1 R132H mutant expressed in Escherichia coli Rosetta (DE3) preincubated for 30 mins followed by NADPH/alpha-KG addition and measured after 1 hr. In a few lines:
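His-tagged mutant human IDH1 expressed from pET28a in E. coli Rosetta (DE3) with 1 mM IPTG, purified on Ni-NTA with imidazole step elution. Enzyme and compound preincubated 30 min at room temperature in 50 mM Tris, 200 mM NaCl, 5 mM β-mercaptoethanol, 2 mM MgSO4, 10% glycerol. MgCl2, NADPH and α-KG then added, 1 h at 37 °C; NADPH consumption read at 340 nm.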

The test system of test [14] is HT-1080. Put plainly: Antimigratory activity in human HT1080 cells assessed as scratch area at 10 uM after 6 hrs (reference value: 58.7%). Type of test: functional.
Test [15] concerns HT-1080. Put plainly: Antimigratory activity in human HT1080 cells assessed as scratch area at 10 uM after 12 hrs (reference value: 23.3%). Type of test: functional.

pIC50: −log10 of the molar value.

Sequence of Isocitrate dehydrogenase [NADP] cytoplasmic (O75874 2-414 R132H limits assumed): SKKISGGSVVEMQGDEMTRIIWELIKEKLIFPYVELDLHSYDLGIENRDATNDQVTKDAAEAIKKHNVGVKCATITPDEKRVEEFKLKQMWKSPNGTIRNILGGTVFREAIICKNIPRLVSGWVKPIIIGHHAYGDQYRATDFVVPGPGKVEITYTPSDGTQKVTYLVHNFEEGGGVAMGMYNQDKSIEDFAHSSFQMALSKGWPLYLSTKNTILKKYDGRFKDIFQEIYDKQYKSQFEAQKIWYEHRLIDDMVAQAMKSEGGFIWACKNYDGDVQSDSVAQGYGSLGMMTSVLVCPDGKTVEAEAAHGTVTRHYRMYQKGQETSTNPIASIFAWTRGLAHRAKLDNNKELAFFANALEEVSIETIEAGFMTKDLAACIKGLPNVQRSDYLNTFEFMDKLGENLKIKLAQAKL
Sequence of Isocitrate dehydrogenase [NADP] cytoplasmic (Homo sapiens), O75874 [R132H] (O75874 whole entry R132H): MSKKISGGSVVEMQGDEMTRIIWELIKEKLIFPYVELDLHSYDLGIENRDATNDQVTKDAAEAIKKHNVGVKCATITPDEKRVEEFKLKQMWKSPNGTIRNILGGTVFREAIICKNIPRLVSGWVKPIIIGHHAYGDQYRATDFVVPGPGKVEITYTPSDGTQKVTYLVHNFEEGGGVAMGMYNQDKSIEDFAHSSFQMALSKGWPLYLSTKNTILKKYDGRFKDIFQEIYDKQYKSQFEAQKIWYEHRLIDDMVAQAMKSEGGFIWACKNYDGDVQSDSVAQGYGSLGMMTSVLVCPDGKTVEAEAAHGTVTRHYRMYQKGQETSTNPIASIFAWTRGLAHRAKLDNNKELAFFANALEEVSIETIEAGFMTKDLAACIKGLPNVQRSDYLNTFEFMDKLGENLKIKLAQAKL

Turning to `Cc1cc(=O)c(O)c(C(c2ccc(OCc3ccccc3)cc2)c2oc(C)cc(=O)c2O)o1`, the pIC50 was 5.84 with HT-1080 [1], 5.34 in the test with U-87 MG [2] and 4.64 in [13]. For the same compound, the inhibition in test [3] was 86.5%; with U-87 MG [8] it was “Dose-dependent effect”. The Activity in the test on U-87 MG [4] came out at 82.8%; in the test on U-87 MG [5], 69.5%; in the test with HT-1080 [6], 61%; in the test with HT-1080 [7], 43.5%. The inhibition at 0.5 µM in the test on U-87 MG [9] came to 11.3%; with HT-1080 [11], 75%. Further, the inhibition at 1 µM in the test on U-87 MG [10] was determined as 96.8%; in the test with HT-1080 [12] it was 99.5%.
Turning to `Cc1cc(=O)c(O)c(Cc2ccc(Cl)cc2)o1`, the negative-log IC50 (pIC50) (with HT-1080 [1]; in the test on U-87 MG [2]; in test [13]) was less than 4.30 throughout.
On to `Cc1cc(=O)c(O)c(C(c2ccc(OCc3ccc([N+](=O)[O-])cc3)cc2)c2oc(C)cc(=O)c2O)o1`, for which the pIC50 with HT-1080 [1] was 5.51; in the test on U-87 MG [2], less than 4.30; in [13], less than 4.30.
As for `Cc1cc(=O)c(O)c(Cc2ccc(OCc3ccccc3)cc2)o1`, the pIC50 (in the test with HT-1080 [1]; with U-87 MG [2]; in test [13]) was less than 4.30 throughout.
Regarding `Cc1cc(=O)c(O)c(Cc2ccc(C(F)(F)F)cc2)o1`, the results for the pIC50 (with HT-1080 [1]; in the test with U-87 MG [2]; in test [13]) were 4.61, less than 4.30 and less than 4.30, respectively.
`Cc1cc(=O)c(O)c(C(c2ccc(CCc3ccccc3)cc2)c2oc(C)cc(=O)c2O)o1`: the pIC50 with HT-1080 [1] was less than 4.30; in the test on U-87 MG [2], 4.57; in test [13] it was less than 4.30.
With `COc1ccc(COc2ccc(C(c3oc(C)cc(=O)c3O)c3oc(C)cc(=O)c3O)cc2)cc1`, the pIC50 in the test on HT-1080 [1] is 5.59; with U-87 MG [2] it was 5.28; in test [13], 4.49.
For the compound `Cc1cc(=O)c(O)c(Cc2ccccc2)o1`, the pIC50 (with HT-1080 [1]; with U-87 MG [2]; in test [13]) was less than 4.30 in each case.
Turning to `Cc1ccccc1C(C(=O)NC1CCCCC1)N(C(=O)Cn1ccnc1C)c1cccc(F)c1` (stereo not given), the figures for the negative-log IC50 (pIC50) (in the test with U-87 MG [2]; in test [13]) were 4.70 and 7.10, respectively. Also, the inhibition in test [3] was 86.9%. Moreover, the Activity with U-87 MG [4] is 84%; with U-87 MG [5], 51%; with HT-1080 [14], 70%; in the test on HT-1080 [15], 56%.
`Cc1cc(=O)c(O)c(Cc2ccc(F)cc2)o1`: the pIC50 (in the test with HT-1080 [1]; in the test on U-87 MG [2]; in test [13]) was less than 4.30 each time.
Turning to `C=CCOc1ccc(C(c2oc(C)cc(=O)c2O)c2oc(C)cc(=O)c2O)cc1`, the values for the pIC50 (in the test on HT-1080 [1]; in the test on U-87 MG [2]; in test [13]) were 4.55, 4.51 and less than 4.30, respectively.
The corresponding values for `CCCOc1ccc(C(c2oc(C)cc(=O)c2O)c2oc(C)cc(=O)c2O)cc1` are 4.58, 4.53 and less than 4.30.
